Inhibition and IC50 data for 9 molecules are collected here from ChEMBL document CHEMBL1137681, “Design, synthesis and characterization of N9/N7-substituted 6-aminopurines as VEGF-R and EGF-R inhibitors” (Eur J Med Chem, 2009).

Test [1] addresses Vascular endothelial growth factor receptor 2 (Homo sapiens, UniProt P35968). As to the kind of experiment: Inhibition of VEGFR2.
Test [2] concerns the target T1, Serine/threonine-protein kinase PLK4 (Homo sapiens) (UniProt O00444).
T1 sequence (whole entry): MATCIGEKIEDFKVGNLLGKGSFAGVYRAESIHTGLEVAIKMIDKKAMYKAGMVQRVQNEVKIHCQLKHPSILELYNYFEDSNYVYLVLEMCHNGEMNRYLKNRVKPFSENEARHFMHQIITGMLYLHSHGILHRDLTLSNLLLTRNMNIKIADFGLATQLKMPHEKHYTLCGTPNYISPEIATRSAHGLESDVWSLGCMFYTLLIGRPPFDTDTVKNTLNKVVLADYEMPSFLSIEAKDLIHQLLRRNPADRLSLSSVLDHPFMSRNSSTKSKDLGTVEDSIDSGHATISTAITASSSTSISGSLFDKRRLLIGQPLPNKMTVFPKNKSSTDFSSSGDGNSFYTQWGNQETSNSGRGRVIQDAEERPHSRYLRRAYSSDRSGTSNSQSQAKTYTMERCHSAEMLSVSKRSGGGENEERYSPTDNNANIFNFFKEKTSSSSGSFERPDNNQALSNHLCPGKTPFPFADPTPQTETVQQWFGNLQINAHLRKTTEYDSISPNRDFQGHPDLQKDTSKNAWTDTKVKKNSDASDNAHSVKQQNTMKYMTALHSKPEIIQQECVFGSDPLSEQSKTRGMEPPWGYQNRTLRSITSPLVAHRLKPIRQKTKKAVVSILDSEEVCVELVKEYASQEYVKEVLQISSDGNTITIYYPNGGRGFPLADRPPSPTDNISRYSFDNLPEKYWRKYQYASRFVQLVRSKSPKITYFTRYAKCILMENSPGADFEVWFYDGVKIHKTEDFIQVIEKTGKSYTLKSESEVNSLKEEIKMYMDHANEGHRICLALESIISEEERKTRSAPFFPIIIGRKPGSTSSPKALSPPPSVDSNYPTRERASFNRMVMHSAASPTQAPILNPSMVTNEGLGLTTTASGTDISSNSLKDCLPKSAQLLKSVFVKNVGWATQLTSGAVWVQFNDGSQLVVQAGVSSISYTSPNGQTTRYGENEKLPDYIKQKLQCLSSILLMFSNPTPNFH
As to the kind of experiment: Inhibition of SAK up to 100 uM.

The target in test [3] is T2, Ephrin type-B receptor 4 (Homo sapiens) (UniProt P54760).
T2 sequence (whole entry): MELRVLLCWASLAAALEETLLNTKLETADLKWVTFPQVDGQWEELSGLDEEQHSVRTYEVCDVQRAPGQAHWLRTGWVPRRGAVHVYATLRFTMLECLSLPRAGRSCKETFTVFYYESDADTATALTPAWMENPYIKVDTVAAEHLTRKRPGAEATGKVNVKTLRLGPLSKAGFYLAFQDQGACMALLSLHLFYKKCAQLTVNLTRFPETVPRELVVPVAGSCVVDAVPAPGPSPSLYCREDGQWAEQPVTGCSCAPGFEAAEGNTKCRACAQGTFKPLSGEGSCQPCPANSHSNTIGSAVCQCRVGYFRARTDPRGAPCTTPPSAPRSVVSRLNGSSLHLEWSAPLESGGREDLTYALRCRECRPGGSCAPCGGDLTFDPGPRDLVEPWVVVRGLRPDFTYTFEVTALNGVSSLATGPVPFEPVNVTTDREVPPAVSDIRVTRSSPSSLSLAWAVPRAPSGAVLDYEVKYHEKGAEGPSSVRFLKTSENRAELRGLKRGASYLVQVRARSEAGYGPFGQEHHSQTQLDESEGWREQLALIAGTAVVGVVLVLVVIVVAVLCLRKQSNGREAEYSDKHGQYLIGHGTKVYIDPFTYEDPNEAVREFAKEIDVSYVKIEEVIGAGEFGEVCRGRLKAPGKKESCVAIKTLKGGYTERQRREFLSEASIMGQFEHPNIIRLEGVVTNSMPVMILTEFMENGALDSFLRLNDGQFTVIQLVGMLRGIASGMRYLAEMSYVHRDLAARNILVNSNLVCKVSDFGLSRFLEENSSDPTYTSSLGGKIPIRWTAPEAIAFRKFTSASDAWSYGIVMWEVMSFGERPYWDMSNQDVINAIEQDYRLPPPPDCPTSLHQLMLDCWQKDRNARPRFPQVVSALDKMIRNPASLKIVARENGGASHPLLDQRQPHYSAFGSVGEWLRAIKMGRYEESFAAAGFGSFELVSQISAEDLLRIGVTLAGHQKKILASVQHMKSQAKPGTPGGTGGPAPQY
As to the kind of experiment: Inhibition of EPHB4 up to 100 uM. The method in brief: (§1)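 Buffer: HEPES-NaOH pH 7.5, Mg2+/Mn2+, vanadate, DTT, PEG20000, 1% DMSO. Incubated 30 °C for 80 min, stopped with 2% H3PO4, washed, and scintillation-counted. IC50 from 10 concentrations in singlicate.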

Test [4] concerns the target Vascular endothelial growth factor receptor 3 (Homo sapiens, UniProt P35916). As to the kind of experiment: Inhibition of VEGFR3.
In test [5] the target is Epidermal growth factor receptor (Homo sapiens, UniProt P00533). As to the kind of experiment: Inhibition of EGFR.
In test [6] the target is Insulin-like growth factor 1 receptor (Homo sapiens) (UniProt P08069). As to the kind of experiment: Inhibition of IGF1R up to 100 uM. The method in brief: as §1
In test [7] the target is Receptor tyrosine-protein kinase erbB-2 (Homo sapiens, UniProt P04626). The experiment in a line: Inhibition of ERBB2. Put shortly:
as §1

Test [8] concerns the target Cyclin-dependent kinase 2 (Homo sapiens) (UniProt P24941). The experiment in a line: Inhibition of CDK2/cyclin A up to 100 uM. Put shortly: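 Buffer was HEPES-NaOH pH 7.5 with MgCl2/MnCl2, vanadate, DTT, PEG20000 and 1% DMSO. Run 80 min at 30 °C, H3PO4 stop, NaCl wash, scintillation read-out. IC50 from 10 concentrations, singlicate.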
Another test has as its target Aurora kinase B (Homo sapiens, UniProt Q96GD4). The experiment in a line: Inhibition of Aurora B. Put shortly: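 Buffer was HEPES-NaOH pH 7.5 with MgCl2, MnCl2, vanadate, DTT, PEG20000 and 1% DMSO. Run 80 min at 30 °C, quenched with 2% H3PO4, NaCl-washed, then scintillation-counted. IC50 fitted from 10 concentrations tested once each.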
The target in test [9] is Cyclin-dependent kinase 4/cyclin D1 (Homo sapiens) (UniProt P11802+P24385). The experiment in a line: Inhibition of CDK4/Cyclin D1 up to 100 uM. It counts as protein-complex assay. The method in brief: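 Buffer: HEPES-NaOH pH 7.5, Mg2+/Mn2+, vanadate, DTT, PEG20000, 1% DMSO. Incubated 80 min at 30 °C, stopped with 2% H3PO4, washed with 0.9% NaCl, and counted by scintillation. IC50 from 10 concentrations, singlicate.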

Test [10] relates to Serine/threonine-protein kinase B-raf (Homo sapiens), P15056 [V600E]. As to the kind of experiment: Inhibition of BRAF V600E mutant.
In test [11] the target is Platelet-derived growth factor receptor beta (Homo sapiens) (UniProt P09619). The experiment in a line: Inhibition of PDGFRbeta up to 100 uM.

The source made the active and inactive calls. No cut-off for these calls is given here.

Chain of Insulin-like growth factor 1 receptor (Homo sapiens) (P08069 31-736 limits assumed): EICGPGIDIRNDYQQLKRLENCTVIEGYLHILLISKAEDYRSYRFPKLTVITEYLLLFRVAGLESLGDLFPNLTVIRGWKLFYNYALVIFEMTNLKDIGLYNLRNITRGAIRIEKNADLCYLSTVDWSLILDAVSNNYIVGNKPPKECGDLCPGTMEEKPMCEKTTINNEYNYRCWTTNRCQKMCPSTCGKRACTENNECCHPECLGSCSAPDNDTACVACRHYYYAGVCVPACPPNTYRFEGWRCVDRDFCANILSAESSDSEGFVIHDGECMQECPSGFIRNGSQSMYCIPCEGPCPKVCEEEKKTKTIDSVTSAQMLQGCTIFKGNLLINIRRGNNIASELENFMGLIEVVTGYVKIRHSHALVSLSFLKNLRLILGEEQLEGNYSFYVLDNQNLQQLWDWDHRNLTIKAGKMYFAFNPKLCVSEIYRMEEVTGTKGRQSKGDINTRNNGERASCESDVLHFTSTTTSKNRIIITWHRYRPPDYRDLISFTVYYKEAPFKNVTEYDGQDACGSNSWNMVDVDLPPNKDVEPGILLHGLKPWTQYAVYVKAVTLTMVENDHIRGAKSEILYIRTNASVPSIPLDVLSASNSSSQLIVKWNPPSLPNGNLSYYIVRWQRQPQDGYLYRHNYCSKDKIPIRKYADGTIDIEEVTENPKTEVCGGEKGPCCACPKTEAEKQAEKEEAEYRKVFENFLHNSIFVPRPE
Chain of Insulin-like growth factor 1 receptor (Homo sapiens) (P08069 741-1367 limits assumed): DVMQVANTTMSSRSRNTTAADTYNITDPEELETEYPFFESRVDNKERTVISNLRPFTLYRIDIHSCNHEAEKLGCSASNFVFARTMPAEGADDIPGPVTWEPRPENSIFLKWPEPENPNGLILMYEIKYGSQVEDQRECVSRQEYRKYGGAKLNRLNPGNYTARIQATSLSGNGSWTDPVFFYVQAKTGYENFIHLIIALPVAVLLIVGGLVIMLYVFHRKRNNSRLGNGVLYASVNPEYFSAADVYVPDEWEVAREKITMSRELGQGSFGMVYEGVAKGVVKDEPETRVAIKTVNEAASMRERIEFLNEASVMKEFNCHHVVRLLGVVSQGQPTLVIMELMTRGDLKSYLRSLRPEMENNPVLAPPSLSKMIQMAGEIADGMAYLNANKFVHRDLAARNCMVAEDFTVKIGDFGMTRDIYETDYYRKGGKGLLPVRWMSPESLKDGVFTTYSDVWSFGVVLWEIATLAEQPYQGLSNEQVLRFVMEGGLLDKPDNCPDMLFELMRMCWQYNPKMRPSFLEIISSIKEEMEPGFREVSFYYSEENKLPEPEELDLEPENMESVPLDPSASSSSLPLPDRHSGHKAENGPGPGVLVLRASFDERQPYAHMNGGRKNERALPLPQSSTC
Chain of Vascular endothelial growth factor receptor 3 (P35916 whole entry): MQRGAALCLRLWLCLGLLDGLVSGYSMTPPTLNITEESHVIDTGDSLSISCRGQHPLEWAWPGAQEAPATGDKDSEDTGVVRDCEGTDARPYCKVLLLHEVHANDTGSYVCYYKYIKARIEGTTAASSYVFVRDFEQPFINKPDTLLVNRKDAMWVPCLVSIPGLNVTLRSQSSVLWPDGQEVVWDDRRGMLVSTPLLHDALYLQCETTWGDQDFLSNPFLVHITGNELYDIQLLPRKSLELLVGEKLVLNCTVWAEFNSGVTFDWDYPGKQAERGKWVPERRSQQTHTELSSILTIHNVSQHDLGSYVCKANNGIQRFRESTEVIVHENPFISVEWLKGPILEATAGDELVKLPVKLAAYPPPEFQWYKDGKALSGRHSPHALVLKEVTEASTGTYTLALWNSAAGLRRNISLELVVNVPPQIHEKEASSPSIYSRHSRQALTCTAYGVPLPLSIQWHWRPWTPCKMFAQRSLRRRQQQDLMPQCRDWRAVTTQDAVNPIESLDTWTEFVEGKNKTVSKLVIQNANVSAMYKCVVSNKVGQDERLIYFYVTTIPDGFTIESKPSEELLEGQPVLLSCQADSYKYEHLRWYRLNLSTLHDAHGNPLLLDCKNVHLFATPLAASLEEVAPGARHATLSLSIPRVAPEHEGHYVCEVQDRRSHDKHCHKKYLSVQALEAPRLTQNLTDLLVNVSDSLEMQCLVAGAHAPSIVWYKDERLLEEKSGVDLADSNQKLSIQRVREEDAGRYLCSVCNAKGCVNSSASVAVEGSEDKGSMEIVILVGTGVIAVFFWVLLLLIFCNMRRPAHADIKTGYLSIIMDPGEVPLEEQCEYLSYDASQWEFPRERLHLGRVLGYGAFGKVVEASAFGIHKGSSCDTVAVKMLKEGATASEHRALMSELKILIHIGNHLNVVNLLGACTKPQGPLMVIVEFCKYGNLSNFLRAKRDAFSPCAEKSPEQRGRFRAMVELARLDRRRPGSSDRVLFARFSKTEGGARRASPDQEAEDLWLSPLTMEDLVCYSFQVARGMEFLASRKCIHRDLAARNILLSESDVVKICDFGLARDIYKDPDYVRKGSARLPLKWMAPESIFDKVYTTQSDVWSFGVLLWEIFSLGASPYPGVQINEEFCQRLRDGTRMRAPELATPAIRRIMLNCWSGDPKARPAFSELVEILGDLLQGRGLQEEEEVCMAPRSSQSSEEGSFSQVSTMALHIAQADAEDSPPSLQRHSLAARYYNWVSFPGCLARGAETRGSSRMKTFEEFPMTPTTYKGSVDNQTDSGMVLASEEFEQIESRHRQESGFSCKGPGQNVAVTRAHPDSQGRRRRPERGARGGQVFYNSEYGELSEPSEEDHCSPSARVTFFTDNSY
Chain of Receptor tyrosine-protein kinase erbB-2 (P04626 whole entry): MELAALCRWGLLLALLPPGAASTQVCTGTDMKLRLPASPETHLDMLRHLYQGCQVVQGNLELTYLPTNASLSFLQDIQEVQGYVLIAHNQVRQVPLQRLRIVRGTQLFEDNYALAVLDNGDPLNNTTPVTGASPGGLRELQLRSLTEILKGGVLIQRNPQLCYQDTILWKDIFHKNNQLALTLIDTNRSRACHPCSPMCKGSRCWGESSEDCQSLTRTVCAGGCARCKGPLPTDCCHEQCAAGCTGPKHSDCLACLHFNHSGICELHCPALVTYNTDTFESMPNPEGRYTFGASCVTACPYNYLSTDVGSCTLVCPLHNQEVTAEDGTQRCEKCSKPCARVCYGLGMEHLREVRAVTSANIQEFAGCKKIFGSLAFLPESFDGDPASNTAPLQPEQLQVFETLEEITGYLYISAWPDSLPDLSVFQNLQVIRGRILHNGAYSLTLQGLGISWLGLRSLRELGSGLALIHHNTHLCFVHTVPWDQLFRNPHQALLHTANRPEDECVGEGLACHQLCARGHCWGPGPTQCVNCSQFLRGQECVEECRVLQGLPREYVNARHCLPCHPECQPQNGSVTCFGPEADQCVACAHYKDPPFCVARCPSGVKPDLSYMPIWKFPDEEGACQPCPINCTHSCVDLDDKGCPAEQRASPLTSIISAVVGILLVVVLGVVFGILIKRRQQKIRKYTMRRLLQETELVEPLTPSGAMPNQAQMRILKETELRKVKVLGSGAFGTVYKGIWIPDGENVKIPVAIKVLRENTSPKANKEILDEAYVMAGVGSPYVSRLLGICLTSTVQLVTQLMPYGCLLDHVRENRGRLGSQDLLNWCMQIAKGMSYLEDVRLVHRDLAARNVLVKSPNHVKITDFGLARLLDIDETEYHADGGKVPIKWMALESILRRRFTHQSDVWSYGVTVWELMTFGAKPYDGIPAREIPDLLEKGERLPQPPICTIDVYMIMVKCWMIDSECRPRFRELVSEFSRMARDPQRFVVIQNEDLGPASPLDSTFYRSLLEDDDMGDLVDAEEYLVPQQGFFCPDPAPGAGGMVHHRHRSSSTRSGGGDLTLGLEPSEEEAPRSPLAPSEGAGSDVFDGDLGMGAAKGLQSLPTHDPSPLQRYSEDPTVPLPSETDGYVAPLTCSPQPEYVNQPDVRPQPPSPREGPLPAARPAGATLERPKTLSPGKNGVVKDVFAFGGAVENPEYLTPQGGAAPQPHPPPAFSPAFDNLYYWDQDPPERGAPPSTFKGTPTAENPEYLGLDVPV
Chain of Platelet-derived growth factor receptor beta (Homo sapiens) (P09619 whole entry): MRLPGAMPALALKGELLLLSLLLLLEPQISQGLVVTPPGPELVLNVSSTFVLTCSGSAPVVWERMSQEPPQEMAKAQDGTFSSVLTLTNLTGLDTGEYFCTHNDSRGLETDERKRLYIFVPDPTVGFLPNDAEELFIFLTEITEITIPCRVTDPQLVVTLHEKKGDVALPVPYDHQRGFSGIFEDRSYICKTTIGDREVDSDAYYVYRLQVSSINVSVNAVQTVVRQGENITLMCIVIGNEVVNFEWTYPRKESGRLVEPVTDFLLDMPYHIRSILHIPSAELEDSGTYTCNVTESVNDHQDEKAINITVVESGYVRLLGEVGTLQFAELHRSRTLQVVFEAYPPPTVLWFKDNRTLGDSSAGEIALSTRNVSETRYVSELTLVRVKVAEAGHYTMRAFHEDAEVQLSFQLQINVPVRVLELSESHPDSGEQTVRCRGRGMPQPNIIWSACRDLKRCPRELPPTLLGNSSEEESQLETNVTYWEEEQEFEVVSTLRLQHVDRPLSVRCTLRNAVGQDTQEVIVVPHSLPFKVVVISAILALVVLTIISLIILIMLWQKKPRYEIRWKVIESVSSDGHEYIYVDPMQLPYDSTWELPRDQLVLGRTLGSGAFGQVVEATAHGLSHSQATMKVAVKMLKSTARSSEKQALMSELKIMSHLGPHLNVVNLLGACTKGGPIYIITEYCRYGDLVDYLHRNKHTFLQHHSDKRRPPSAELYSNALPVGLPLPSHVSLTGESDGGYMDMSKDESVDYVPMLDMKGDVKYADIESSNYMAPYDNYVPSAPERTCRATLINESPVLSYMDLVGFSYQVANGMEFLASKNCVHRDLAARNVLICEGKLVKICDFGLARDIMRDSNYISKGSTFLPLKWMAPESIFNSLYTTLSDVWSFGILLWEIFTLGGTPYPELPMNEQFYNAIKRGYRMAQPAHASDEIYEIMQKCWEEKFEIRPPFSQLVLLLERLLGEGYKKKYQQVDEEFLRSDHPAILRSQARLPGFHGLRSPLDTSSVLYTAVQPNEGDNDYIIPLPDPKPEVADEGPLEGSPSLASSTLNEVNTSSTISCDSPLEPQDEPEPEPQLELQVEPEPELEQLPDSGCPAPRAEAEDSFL

`CN(C)c1ncnc2c1ncn2CC(=O)c1c[nH]c2ccccc12`: the inhibition entry in test [1], in test [2], in test [3], in [4], in test [5] and in [6] was “inactive” each time. Also, the inhibition result (in test [7]; in test [8]; at Aurora kinase B; in [9]; in test [10]; in test [11]) was “inactive” throughout.

For `Nc1ncnc2ncn(CC(=O)c3ccccc3)c12`, the inhibition result in test [1], in test [2], in test [3], in test [6], in test [7] and in [8] was “inactive” each time. For the same molecule, the inhibition result (at Aurora kinase B; in test [9]; in [10]; in test [11]) was “inactive” throughout.

`Nc1ncnc2c1ncn2CC(=O)c1cccnc1`: the half-maximal inhibitory concentration (IC50) turned out to be 58 µM in test [1] and 93 µM in [5]. Moreover, the inhibition entry in test [2], in test [3], in test [4], in test [6], in test [7] and in test [8] was “inactive” each time. Further, the inhibition result (at Aurora kinase B; in test [9]; in test [10]; in test [11]) was “inactive” each time.

Consider `Nc1ncnc2c1ncn2CC(=O)c1ccccn1`, for which the inhibition entry in test [1], in [2], in test [3], in test [4], in [6] and in test [7] was “inactive” throughout. For the same molecule, the inhibition result (in test [8]; on Aurora kinase B; in test [9]; in test [10]; in [11]) was “inactive” in each case. It took 89 µM to reach half-maximal inhibition in test [5] (IC50).

Consider `COc1ncnc2ncn(CC(=O)c3ccccc3)c12`, for which the inhibition entry in [1], in test [2], in [3], in [4], in test [5] and in test [6] was “inactive” throughout. Further, the inhibition result (in test [7]; in test [8]; at Aurora kinase B; in test [9]; in test [10]; in test [11]) was “inactive” throughout.

In test [1], `Nc1ncnc2ncn(CC(=O)c3c[nH]c4ccccc34)c12` displayed an IC50 of 30 µM. For the same molecule, the inhibition result in [2], in test [3], in test [4], in [6], in [7] and in test [8] was “inactive” each time. Further, the inhibition entry (on Aurora kinase B; in [9]; in [10]; in [11]) was “inactive” each time.

With `Nc1ncnc2c1ncn2CC(=O)c1c[nH]c2ccccc12`, the IC50 was determined as 81 µM in test [1], 35 µM in test [5], 95 µM in [7] and 69 µM against Aurora kinase B. Also, the inhibition entry in [2], in test [3], in [4], in [6], in test [8] and in test [9] was “inactive” throughout. For the same molecule, the inhibition result in [11] was “inactive”.

Take `Nc1ncnc2c1ncn2CC(=O)c1ccccc1`: the inhibition entry (in [2]; in [3]; in test [4]; in test [6]; in [8]; at Aurora kinase B) was “inactive” in each case. The inhibition result in test [9], in test [10] and in test [11] was “inactive” each time. Moreover, the IC50 in test [5] stood at 75 µM.

For the molecule `COc1ncnc2c1ncn2CC(=O)c1ccccc1`, the results for the IC50 in [1] and in test [4] were 25 µM and 45 µM, respectively. For the same molecule, the inhibition entry in [2], in test [3], in test [5], in [6], in [7] and in test [8] was “inactive” throughout. Further, the inhibition entry (on Aurora kinase B; in test [9]; in test [10]; in test [11]) was “inactive” each time.

As a reminder, the IC50 is the midpoint of a concentration-inhibition curve. A low value points to higher potency.
